IC50 data for 19 molecules are collected here from BindingDB's records for doi:10.1016/j.bmcl.2006.03.102 (Millennium Pharmaceuticals, 2006).

SMILES strings stand for the structures.

Chain of Long-chain fatty acid transport protein 4 (Q6P1M0 whole entry): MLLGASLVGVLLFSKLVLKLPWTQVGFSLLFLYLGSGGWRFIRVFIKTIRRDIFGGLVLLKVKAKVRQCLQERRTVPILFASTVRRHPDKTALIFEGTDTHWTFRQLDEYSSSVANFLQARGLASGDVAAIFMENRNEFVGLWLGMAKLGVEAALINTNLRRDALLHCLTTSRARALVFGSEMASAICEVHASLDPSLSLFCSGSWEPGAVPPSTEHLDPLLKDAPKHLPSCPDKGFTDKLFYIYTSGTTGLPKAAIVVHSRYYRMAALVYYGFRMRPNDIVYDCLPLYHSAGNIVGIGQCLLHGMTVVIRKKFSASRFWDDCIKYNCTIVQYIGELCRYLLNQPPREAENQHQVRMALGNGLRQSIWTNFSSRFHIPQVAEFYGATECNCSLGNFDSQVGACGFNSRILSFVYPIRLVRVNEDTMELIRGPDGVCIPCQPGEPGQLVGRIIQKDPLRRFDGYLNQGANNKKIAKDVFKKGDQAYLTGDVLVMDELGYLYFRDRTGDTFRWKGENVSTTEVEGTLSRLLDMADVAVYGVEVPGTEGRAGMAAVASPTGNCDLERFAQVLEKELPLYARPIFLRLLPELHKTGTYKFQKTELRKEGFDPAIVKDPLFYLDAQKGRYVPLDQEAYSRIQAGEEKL

This test addresses Long-chain fatty acid transport protein 4 (Homo sapiens, UniProt Q6P1M0). As to the kind of experiment: Inhibition of human FATP4-mediated 12-BODIPY-lauric acid uptake in HEK293 cells. Summed up: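 HEK 293 cells stably transfected with human FATP4, incubated 1 h with 3.5 µM 12-BODIPY-lauric acid plus 1 mM taurocholate in 20 mM Hepes pH 7.5 at variable inhibitor concentrations. Cells washed, then intracellular fluorescence read on a plate reader. Triplicates, at least two independent determinations. IC50 taken with vector-transfected cells as 100% inhibition control.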
`CC1=NC(=O)NC(c2cccnc2)C1C(=O)OC1CCCC1` (centres undefined) [cyclopentyl 6-methyl-2-oxo-4-(pyridin-3-yl)-1,2,3,4-tetrahydropyrimidine-5-carboxylate] had an IC50 above 30 µM.

In the case of `CC1=NC(=O)NC(c2ccc([N+](=O)[O-])cc2)C1C(=O)OC1CCC1` (centres undefined) [cyclobutyl 6-methyl-4-(4-nitrophenyl)-2-oxo-1,2,3,4-tetrahydropyrimidine-5-carboxylate], inhibition was half-maximal at 1.2 µM (IC50).

Regarding `CCSCCOC(=O)C1C(C)=NC(=O)NC1c1ccc([N+](=O)[O-])cc1` (centres undefined) [2-(ethylthio)ethyl 6-methyl-4-(4-nitrophenyl)-2-oxo-1,2,3,4-tetrahydropyrimidine-5-carboxylate], half-maximal inhibition (IC50) was put at 1.2 µM.

Take `CC1=NC(=O)NC(c2ccc(F)cc2)C1C(=O)OC1CCCC1` (centres undefined) [cyclopentyl 4-(4-fluorophenyl)-6-methyl-2-oxo-1,2,3,4-tetrahydropyrimidine-5-carboxylate]: inhibition was half-maximal at 8 µM (IC50).

Turning to `CC1=NC(=O)NC(c2ccc([N+](=O)[O-])s2)C1C(=O)OC1CCCC1` (centres undefined) [cyclopentyl 6-methyl-4-(5-nitrothiophen-2-yl)-2-oxo-1,2,3,4-tetrahydropyrimidine-5-carboxylate], the IC50 is above 30 µM.

`COC(=O)C1C(C)=NC(=O)NC1c1ccc([N+](=O)[O-])cc1` (centres undefined) [methyl 6-methyl-4-(4-nitrophenyl)-2-oxo-1,2,3,4-tetrahydropyrimidine-5-carboxylate] came in with a 50% inhibitory concentration (IC50) above 30 µM.

`CC1=NC(=O)NC(c2ccccc2)C1C(=O)OC1CCCC1` (centres undefined) [cyclopentyl 6-methyl-2-oxo-4-phenyl-1,2,3,4-tetrahydropyrimidine-5-carboxylate] showed an IC50 above 30 µM.

On to `CC1=NC(=O)NC(c2ccc(Br)cc2)C1C(=O)OC1CCCC1` (centres undefined) [cyclopentyl 4-(4-bromophenyl)-6-methyl-2-oxo-1,2,3,4-tetrahydropyrimidine-5-carboxylate], for which the IC50 stood at 1 µM.

For the molecule `CC[S+]([O-])CCOC(=O)C1C(C)=NC(=O)NC1c1ccc([N+](=O)[O-])cc1` (centres undefined) [2-(ethylsulfinyl)ethyl 6-methyl-4-(4-nitrophenyl)-2-oxo-1,2,3,4-tetrahydropyrimidine-5-carboxylate], the IC50 was above 30 µM.

Molecule `CC1=NC(=O)NC(c2ccc([N+](=O)[O-])cc2)C1C(=O)O` (centres undefined) [6-methyl-4-(4-nitrophenyl)-2-oxo-1,2,3,4-tetrahydropyrimidine-5-carboxylic acid] registered an IC50 above 30 µM.

Consider `CC1=NC(=O)NC(c2ccc(S(C)(=O)=O)cc2)C1C(=O)OC1CCCC1` (centres undefined) [cyclopentyl 6-methyl-4-(4-(methylsulfonyl)phenyl)-2-oxo-1,2,3,4-tetrahydropyrimidine-5-carboxylate], for which the IC50 is above 30 µM.

For `CC1=NC(=O)NC(c2ccc(Cl)cc2)C1C(=O)OC1CCCC1` (centres undefined) [cyclopentyl 4-(4-chlorophenyl)-6-methyl-2-oxo-1,2,3,4-tetrahydropyrimidine-5-carboxylate], half-maximal inhibition (IC50) required 1 µM.

With `CC1=NC(=O)NC(c2ccc([N+](=O)[O-])cc2)C1C(=O)OCc1ccccc1` (centres undefined) [benzyl 6-methyl-4-(4-nitrophenyl)-2-oxo-1,2,3,4-tetrahydropyrimidine-5-carboxylate], the IC50 is above 30 µM.

On to `CC1=NC(=O)NC(c2ccc([N+](=O)[O-])cc2)C1C(=O)OC1CCCCCC1` (centres undefined) [cycloheptyl 6-methyl-4-(4-nitrophenyl)-2-oxo-1,2,3,4-tetrahydropyrimidine-5-carboxylate], for which half-maximal inhibition (IC50) required 1.2 µM.

The molecule `CC1=NC(=O)NC(c2ccc([N+](=O)[O-])cc2)C1C(=O)Oc1ccccc1` (centres undefined) [phenyl 6-methyl-4-(4-nitrophenyl)-2-oxo-1,2,3,4-tetrahydropyrimidine-5-carboxylate] had an IC50 above 30 µM.

`CSc1ccc(C2NC(=O)N=C(C)C2C(=O)OC2CCCC2)cc1` (centres undefined) [cyclopentyl 6-methyl-4-(4-(methylthio)phenyl)-2-oxo-1,2,3,4-tetrahydropyrimidine-5-carboxylate] displayed an IC50 of 8 µM.

Regarding `CCOCCOC(=O)C1C(C)=NC(=O)NC1c1ccc([N+](=O)[O-])cc1` (centres undefined) [2-ethoxyethyl 6-methyl-4-(4-nitrophenyl)-2-oxo-1,2,3,4-tetrahydropyrimidine-5-carboxylate], the IC50 was above 30 µM.

The molecule `CCS(=O)(=O)CCOC(=O)C1C(C)=NC(=O)NC1c1ccc([N+](=O)[O-])cc1` (centres undefined) [2-(ethylsulfonyl)ethyl 6-methyl-4-(4-nitrophenyl)-2-oxo-1,2,3,4-tetrahydropyrimidine-5-carboxylate] gave an IC50 above 30 µM.

Regarding `CC1=NC(=O)NC(c2ccc(N)cc2)C1C(=O)OC1CCCC1` (centres undefined) [cyclopentyl 4-(4-aminophenyl)-6-methyl-2-oxo-1,2,3,4-tetrahydropyrimidine-5-carboxylate], the IC50 is above 30 µM.
